Our source for the inhibition in vivo and Activity values is ChEMBL document CHEMBL3272012, “5-(Tetradecyloxy)-2-furancarboxylic acid and related hypolipidemic fatty acid-like alkyloxyarylcarboxylic acids” (J Med Chem, 1977).

Series [1] concerns Rattus norvegicus. In words: Hypolipidemic activity in Wistar rat assessed as reduction in plasma triglyceride level at 374 umol/kg/day administered through diet for 4 days. As to conditions: 96 h. In kind it is functional. Put shortly: (§1)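 Young male Wistar rats (initial weight 170-190 g), groups of six, fed compound mixed into Purina Lab Chow ad libitum for 4 or 10 days; daily dose calculated from food consumption and body weight. Bled by cardiac puncture; plasma cholesterol and triglycerides by automated procedures; percent reduction versus simultaneous untreated controls, Student's t test.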

For series [2], the system named is Rattus norvegicus. Put plainly: Hypolipidemic activity in Wistar rat assessed as reduction in plasma cholesterol level at 374 umol/kg/day administered through diet for 4 days. Conditions: 96 h. It counts as functional. Put shortly:
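Young male Wistar rats, 170-190 g at start, in groups of six, given compound mixed into Purina Lab Chow ad libitum for 4 or 10 days as stated. Daily dose was calculated from food consumption and body weight. Plasma was taken by cardiac puncture at the end and cholesterol measured by automated procedure. Results are % reduction versus a concurrent untreated control group, with Student's t test.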

Series [3] concerns Rattus norvegicus. In words: Increase in liver weight in Wistar rat at 374 umol/kg/day administered through diet for 4 days. In kind it is ADME, organism-based. Conditions: in vivo, po, 96 h. Put shortly:
(§2)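 Male Wistar rats (170-190 g initial), groups of six, dosed via diet ad libitum for 4 or 10 days, daily dose from food consumption. Liver wet weight measured, expressed as g/100 g final body weight, compared with untreated controls run simultaneously.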

In series [4] the test system is Rattus norvegicus. Put plainly: Hypolipidemic activity in Wistar rat assessed as reduction in plasma triglyceride level at 439 umol/kg/day administered through diet for 4 days. In kind it is functional. Conditions: 96 h. Put shortly:
as §1

The test system of series [5] is Rattus norvegicus. Put plainly: Hypolipidemic activity in Wistar rat assessed as reduction in plasma cholesterol level at 439 umol/kg/day administered through diet for 4 days. In kind it is functional. Conditions: 96 h. Put shortly:
(§3)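 Young male Wistar rats, 170-190 g initial weight, groups of six, given compound mixed thoroughly into Purina Lab Chow ad libitum for 4 or 10 days as stated. Daily dose calculated from food consumption and body weight. Bled by cardiac puncture at end of treatment; plasma cholesterol measured by automated procedure. Expressed as percent reduction versus simultaneous untreated control group; Student's t test.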

Series [6] has as its system Rattus norvegicus. In words: Increase in liver weight in Wistar rat at 439 umol/kg/day administered through diet for 4 days. In kind it is ADME, organism-based. Conditions: in vivo, po, 96 h. Put shortly:
as §2

The test system of series [7] is Rattus norvegicus. In words: Increase in liver weight in Wistar rat at 505 umol/kg/day administered through diet for 4 days. It counts as ADME, organism-based. As to conditions: in vivo, po, 96 h.
For series [8], the system named is Rattus norvegicus. Put plainly: Hypolipidemic activity in Wistar rat assessed as reduction in plasma cholesterol level at 505 umol/kg/day administered through diet for 4 days. It counts as functional. As to conditions: 96 h. Put shortly: as §3
Series [9] deals with Rattus norvegicus. In words: Hypolipidemic activity in Wistar rat assessed as reduction in plasma triglyceride level at 505 umol/kg/day administered through diet for 4 days. Conditions: 96 h. In kind it is functional.
The subject of series [10] is Rattus norvegicus. In words: Hypolipidemic activity in Wistar rat assessed as reduction in plasma triglyceride level at 420 umol/kg/day administered through diet for 4 days. It counts as functional. As to conditions: 96 h. Put shortly: as §1
Series [11] has as its system Rattus norvegicus. In words: Increase in liver weight in Wistar rat at 420 umol/kg/day administered through diet for 4 days. It counts as ADME, organism-based. As to conditions: in vivo, po, 96 h. The gist of the method:
as §2

Series [12] deals with Rattus norvegicus. Put plainly: Hypolipidemic activity in Wistar rat assessed as reduction in plasma cholesterol level at 420 umol/kg/day administered through diet for 4 days. In kind it is functional. As to conditions: 96 h. Put shortly: as §3
Series [13] relates to Rattus norvegicus. In words: Hypolipidemic activity in Wistar rat assessed as reduction in plasma cholesterol level at 480 umol/kg/day administered through diet for 4 days. In kind it is functional. Conditions: 96 h. The gist of the method: as §3
Series [14] relates to Rattus norvegicus. In words: Hypolipidemic activity in Wistar rat assessed as reduction in plasma triglyceride level at 480 umol/kg/day administered through diet for 4 days. It counts as functional. As to conditions: 96 h.
The test system of series [15] is Rattus norvegicus. Put plainly: Increase in liver weight in Wistar rat at 480 umol/kg/day administered through diet for 4 days. Conditions: in vivo, po, 96 h. In kind it is ADME, organism-based.
For series [16], the system named is Rattus norvegicus. In words: Hypolipidemic activity in Wistar rat assessed as reduction in plasma cholesterol level at 449 umol/kg/day administered through diet for 4 days. In kind it is functional. As to conditions: 96 h. Put shortly:
as §3

Series [17] has as its system Rattus norvegicus. In words: Hypolipidemic activity in Wistar rat assessed as reduction in plasma triglyceride level at 449 umol/kg/day administered through diet for 4 days. In kind it is functional. As to conditions: 96 h.
Series [18] has as its system Rattus norvegicus. In words: Increase in liver weight in Wistar rat at 449 umol/kg/day administered through diet for 4 days. In kind it is ADME, organism-based. As to conditions: in vivo, po, 96 h.
The test system of series [19] is Rattus norvegicus. Put plainly: Hypolipidemic activity in Wistar rat assessed as reduction in plasma triglyceride level at 489 umol/kg/day administered through diet for 4 days. In kind it is functional. As to conditions: 96 h.
For series [20], the system named is Rattus norvegicus. Put plainly: Hypolipidemic activity in Wistar rat assessed as reduction in plasma cholesterol level at 489 umol/kg/day administered through diet for 4 days. In kind it is functional. Conditions: 96 h. Put shortly: as §3
In series [21] the test system is Rattus norvegicus. Put plainly: Hypolipidemic activity in Wistar rat assessed as reduction in plasma cholesterol level at 675 umol/kg/day administered through diet for 10 days. As to conditions: 240 h. In kind it is functional. The gist of the method: as §1
For series [22], the system named is Rattus norvegicus. In words: Increase in liver weight in Wistar rat at 675 umol/kg/day administered through diet for 10 days. It counts as ADME, organism-based. Conditions: in vivo, po, 240 h.
In series [23] the test system is Rattus norvegicus. Put plainly: Hypolipidemic activity in Wistar rat assessed as reduction in plasma triglyceride level at 675 umol/kg/day administered through diet for 10 days. In kind it is functional. Conditions: 240 h.
For series [24], the system named is Rattus norvegicus. In words: Increase in cholesterol level in Wistar rat liver at 430 umol/kg/day administered through diet for 4 days. As to conditions: in vivo, po, 96 h. It counts as ADME, organism-based. The gist of the method: (§4)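 Male Wistar rats (170-190 g), six per group, given compound by admixture to lab chow ad libitum for 4 or 10 days, dose derived from food intake. Liver cholesterol determined by automated procedure, expressed as mg/g wet tissue, compared with an untreated control group by Student's t test.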

The test system of series [25] is Rattus norvegicus. Put plainly: Hypolipidemic activity in Wistar rat assessed as reduction in plasma cholesterol level at 430 umol/kg/day administered through diet for 4 days. In kind it is functional. As to conditions: 96 h. Put shortly: as §3
Series [26] deals with Rattus norvegicus. Put plainly: Hypolipidemic activity in Wistar rat assessed as reduction in plasma triglyceride level at 430 umol/kg/day administered through diet for 4 days. It counts as functional. Conditions: 96 h. The gist of the method: as §1
In series [27] the test system is Rattus norvegicus. Put plainly: Increase in liver weight in Wistar rat at 430 umol/kg/day administered through diet for 4 days. In kind it is ADME, organism-based. Conditions: in vivo, po, 96 h. Put shortly: as §2
In series [28] the test system is Rattus norvegicus. In words: Increase in cholesterol level in Wistar rat liver at 420 umol/kg/day administered through diet for 10 days. In kind it is ADME, organism-based. Conditions: in vivo, po, 240 h. The gist of the method:
as §4

In series [29] the test system is Rattus norvegicus. In words: Hypolipidemic activity in Wistar rat assessed as reduction in plasma triglyceride level at 420 umol/kg/day administered through diet for 10 days. It counts as functional. As to conditions: 240 h. Put shortly: as §1
Series [30] relates to Rattus norvegicus. Put plainly: Increase in liver weight in Wistar rat at 420 umol/kg/day administered through diet for 10 days. It counts as ADME, organism-based. As to conditions: in vivo, po, 240 h.
For series [31], the system named is Rattus norvegicus. In words: Hypolipidemic activity in Wistar rat assessed as reduction in plasma cholesterol level at 420 umol/kg/day administered through diet for 10 days. It counts as functional. As to conditions: 240 h. Put shortly:
as §3

The test system of series [32] is Rattus norvegicus. In words: Increase in liver weight in Wistar rat at 499 umol/kg/day administered through diet for 4 days. In kind it is ADME, organism-based. As to conditions: in vivo, po, 96 h. Put shortly:
as §2

Series [33] deals with Rattus norvegicus. Put plainly: Hypolipidemic activity in Wistar rat assessed as reduction in plasma cholesterol level at 499 umol/kg/day administered through diet for 4 days. It counts as functional. As to conditions: 96 h. Put shortly: as §3
In series [34] the test system is Rattus norvegicus. In words: Hypolipidemic activity in Wistar rat assessed as reduction in plasma triglyceride level at 499 umol/kg/day administered through diet for 4 days. In kind it is functional. Conditions: 96 h. Put shortly: as §1

In general, inhibition in vivo refers to the share of the control response that was lost under treatment.

For the compound `CCCCCCCCCCCCCCCCOc1ccc(C(=O)CCC(=O)O)cc1`, the inhibition in vivo at 374 µmol/kg was 42% in series [1] and 15% in series [2]. For the same compound, in series [3], the Activity is recorded as 0%.
As to `CCCCCCCCCCCCCCOc1ccc(C(=O)OCC)c(O)c1`, the inhibition in vivo at 439 µmol/kg in series [4] and in series [5] was 0% throughout. This compound came in with an Activity in series [6] of 1%.
In turn, `CCCCCCCCCCCCOc1cccc(C(=O)OC)c1` showed an Activity in [7] of 4%. The inhibition in vivo at 505 µmol/kg came out at 7% in [8] and 55% in series [9].
For `CCCCCCCCCCCCCCOc1ccc(C(=O)C(F)(F)F)o1`, the results for the inhibition in vivo at 420 µmol/kg in series [10] and in series [12] were 30% and 2%, respectively. Besides, the Activity in series [11] was found to be 0%.
As for `CCCCCCCCCCCCCCOc1ccc(-c2nnn[nH]2)cc1`, the inhibition in vivo at 480 µmol/kg in series [13] and in series [14] was 0% throughout. This compound also came in with an Activity in series [15] of 1%.
On to `CCCCCCCCCCCCCCOc1ccc(C(=O)N(CC)CC)cc1`, for which the inhibition in vivo at 449 µmol/kg in series [16] and in series [17] was 0% in each case. Moreover, in [18], the Activity came to 5%.
`CCCCCCCCCCCC(=O)Nc1ccc(C(=O)OCC)cc1`: the inhibition in vivo at 489 µmol/kg in series [19] and in series [20] was 0% each time.
For the compound `CCCCCCOc1ccc(C(=O)O)cc1`, the figures for the inhibition in vivo at 675 µmol/kg in [21] and in series [23] were 6% and 16%, respectively. Further, the Activity in [22] was 1%.
Turning to `CCCCCCCCCCCCCCOc1ccc(C(=O)OC)o1`, the figures for the Activity in [24] and in series [27] were 0% and 8%, respectively. For the same compound, the results for the inhibition in vivo at 430 µmol/kg in [25] and in series [26] were 32% and 67%, respectively.
As to `CCCCCCCCCCCCCCCCCCOc1ccc(C(=O)O)o1`, the Activity came out at 18% in series [28] and 0% in [11]. The inhibition in vivo at 420 µmol/kg in series [29] was 53%; in series [12] it was 18%.
In the case of `CCCCCCCCCCCCCCOc1ccc(SCC(=O)O)cc1`, the values for the Activity in series [28] and in series [30] were 3% and 0%, respectively. In addition, the inhibition in vivo at 420 µmol/kg in [29] was found to be 11%; in series [31], 16%.
In turn, `CCCCCCCCCCCCCCOc1ccc(C(C)=O)o1` gave an Activity in series [32] of 0%. For the same compound, the inhibition in vivo at 499 µmol/kg in [33] came to 0%; in series [34], 21%.
